# ChEMBL document CHEMBL1122055, “DL-threo-beta-Fluoroaspartate and DL-threo-beta-fluoroasparagine: selective cytotoxic agents for mammalian cells in culture” (J Med Chem, 1982)
# Several values for one entry are separate records, joined by “and”; a condition that tells them apart may be missing. Identical values can stand only once.
# Experiments:
# H4 [1] = experiment: Tested for its reversal effect on growth of H4 cells at 330 + 40 ug/mL concentrations of L-aspargine and DL-threo-beta-fluoroaspartate; assay type: functional
# Procedure, shortened: (§1)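 H4 hepatoma cells seeded at 8×10^3 per 35-mm dish in F 10+ medium. On day 4, the medium was renewed and treatments started, including L-aspartate or L-asparagine. Incubation 72 h, then Lowry total cell protein per dish. Results reported as % of untreated control, mean of duplicate dishes.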
# H4 [2] = experiment: Tested for its reversal effect on growth of H4 cells at 133 + 50 ug/mL concentrations of L-aspargine and DL-threo-beta-fluoroaspartate; assay type: functional
# Procedure, shortened: (§2)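 Rat hepatoma H4 cells seeded at 1.4×10^4 per 35-mm dish in MEM+. On day 4, fresh MEM+ was added, with treatments including L-aspartate or L-asparagine. Exposure 66 h, then total cell protein per dish measured by Lowry. Results expressed as % of untreated control protein, mean of duplicate dishes.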
# H4 [3] = experiment: Tested for its cytotoxic effect on the growth of the cell strain H4 (8 x 10e 3 (MEM)) at 10 ug/mL dose; assay type: functional
# Procedure, shortened: (§3)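 Cells plated in 35-mm dishes at the stated density and medium (F 10+: Ham's F10 + 15% horse serum + 2.5% fetal calf serum; MEM+: Eagle's MEM + 5% horse + 5% fetal calf serum), grown 3 days. All strains then switched to F 10+ before treatment and incubated 4 days. Growth read as total cell protein per dish (Lowry, bovine albumin standard). Single determinations; experiment repeated twice.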
# H4 [4] = experiment: Tested for its reversal effect on growth of H4 cells at 40 ug/mL concentrations of L-aspargine and DL-threo-beta-fluoroaspartate; assay type: functional; procedure, shortened: as §1
# R5 [5] = experiment: Tested for its cytotoxic effect on the growth of the cell strain R5 (1 x 10e 3 (F 10+)) at 50 ug/mL dose; assay type: functional; procedure, shortened: as §3
# H4 [6] = experiment: Tested for its cytotoxic effect on the growth of the cell strain H4 (8 x 10e 3 (MEM)) at 50 ug/mL dose; assay type: functional; procedure, shortened: as §3
# GH4-C1 [7] = experiment: Tested for its cytotoxic effect on the growth of the cell strain GH4C1 (8 x 10e 4 (F 10+)) at 50 ug/mL dose; assay type: functional, Rattus norvegicus; procedure, shortened: as §3
# H4 [8] = experiment: Tested for its reversal effect on growth of H4 cells at 50 ug/mL concentrations of L-aspargine and DL-threo-beta-fluoroaspartate; assay type: functional; procedure, shortened: as §2
# MH1C1 [9] = experiment: Tested for its cytotoxic effect on the growth of the cell strain MH1C1 (1 x 10e 4 (F 10+)) at 50 ug/mL dose; assay type: functional; procedure, shortened: as §3
# MH1C1 [10] = experiment: Tested for its cytotoxic effect on the growth of the cell strain MH1C1 (1 x 10e 4 (F 10+)) at 10 ug/mL dose; assay type: functional; procedure, shortened: as §3
# GH3 [11] = experiment: Tested for its cytotoxic effect on the growth of the cell strain GH3 (2 x 10e 4 (F 10+)) at 50 ug/mL dose; assay type: functional, Rattus norvegicus; procedure, shortened: as §3
# R5 [12] = experiment: Tested for its cytotoxic effect on the growth of the cell strain R5 (1 x 10e 3 (F 10+)) at 10 ug/mL dose; assay type: functional; procedure, shortened: as §3
# 7800C1 cell line [13] = experiment: Tested for its cytotoxic effect on the growth of the cell strain 7800C1 (1 x 10e 4 (MEM)) at 10 ug/mL dose; assay type: functional, Rattus norvegicus; procedure, shortened: as §3
# GH4-C1 [14] = experiment: Tested for its cytotoxic effect on the growth of the cell strain GH4C1 (8 x 10e 4 (F 10+)) at 10 ug/mL dose; assay type: functional, Rattus norvegicus; procedure, shortened: as §3
# 7800C1 cell line [15] = experiment: Tested for its cytotoxic effect on the growth of the cell strain 7800C1 (1 x 10e 4 (MEM)) at 50 ug/mL dose; assay type: functional, Rattus norvegicus; procedure, shortened: as §3
# GH3 [16] = experiment: Tested for its cytotoxic effect on the growth of the cell strain GH3 (2 x 10e 4 (F 10+)) at 10 ug/mL dose; assay type: functional, Rattus norvegicus; procedure, shortened: as §3
# H4 [17] = experiment: Tested for its reversal effect on growth of H4 cells at 5 ug/mL concentrations of L-aspargine and DL-threo-beta-fluoroaspartate; assay type: functional
# GH3 [18] = experiment: Tested for its cytotoxic effect on the growth of the cell strain GH3 (2 x 10e 4 (F 10+)) at 5 ug/mL dose; assay type: functional, Rattus norvegicus; procedure, shortened: as §3
# H4 [19] = experiment: Tested for its cytotoxic effect on the growth of the cell strain H4 (8 x 10e 3 (MEM)) at 5 ug/mL dose; assay type: functional; procedure, shortened: as §3
# GH4-C1 [20] = experiment: Tested for its cytotoxic effect on the growth of the cell strain GH4C1 (8 x 10e 4 (F 10+)) at 5 ug/mL dose; assay type: functional, Rattus norvegicus; procedure, shortened: as §3
# R5 [21] = experiment: Tested for its cytotoxic effect on the growth of the cell strain R5 (1 x 10e 3 (F 10+)) at 5 ug/mL dose; assay type: functional; procedure, shortened: as §3
# H4 [22] = experiment: Tested for its cytotoxic effect on the growth of the cell strain H4 (8 x 10e 3 (MEM)) at 75 ug/mL dose; assay type: functional; procedure, shortened: as §3
# 7800C1 cell line [23] = experiment: Tested for its cytotoxic effect on the growth of the cell strain 7800C1 (1 x 10e 4 (MEM)) at 20 ug/mL dose; assay type: functional, Rattus norvegicus; procedure, shortened: as §3
# R5 [24] = experiment: Tested for its cytotoxic effect on the growth of the cell strain R5 (1 x 10e 3 (F 10+)) at 75 ug/mL dose; assay type: functional; procedure, shortened: as §3
# MH1C1 [25] = experiment: Tested for its cytotoxic effect on the growth of the cell strain MH1C1 (1 x 10e 4 (F 10+)) at 20 ug/mL dose; assay type: functional; procedure, shortened: as §3
# 7800C1 cell line [26] = experiment: Tested for its cytotoxic effect on the growth of the cell strain 7800C1 (1 x 10e 4 (MEM)) at 75 ug/mL dose; assay type: functional, Rattus norvegicus; procedure, shortened: as §3
# MH1C1 [27] = experiment: Tested for its cytotoxic effect on the growth of the cell strain MH1C1 (1 x 10e 4 (F 10+)) at 75 ug/mL dose; assay type: functional; procedure, shortened: as §3
# GH4-C1 [28] = experiment: Tested for its cytotoxic effect on the growth of the cell strain GH4C1 (8 x 10e 4 (F 10+)) at 75 ug/mL dose; assay type: functional, Rattus norvegicus; procedure, shortened: as §3
# R5 [29] = experiment: Tested for its cytotoxic effect on the growth of the cell strain R5 (1 x 10e 3 (F 10+)) at 20 ug/mL dose; assay type: functional; procedure, shortened: as §3
# 7800C1 cell line [30] = experiment: Tested for its cytotoxic effect on the growth of the cell strain 7800C1 (1 x 10e 4 (MEM)) at 5 ug/mL dose; assay type: functional, Rattus norvegicus; procedure, shortened: as §3
# GH3 [31] = experiment: Tested for its cytotoxic effect on the growth of the cell strain GH3 (2 x 10e 4 (F 10+)) at 2 ug/mL dose; assay type: functional, Rattus norvegicus; procedure, shortened: as §3
# GH4-C1 [32] = experiment: Tested for its cytotoxic effect on the growth of the cell strain GH4C1 (8 x 10e 4 (F 10+)) at 2 ug/mL dose; assay type: functional, Rattus norvegicus; procedure, shortened: as §3
# GH3 [33] = experiment: Tested for its cytotoxic effect on the growth of the cell strain GH3 (2 x 10e 4 (F 10+)) at 20 ug/mL dose; assay type: functional, Rattus norvegicus; procedure, shortened: as §3
# R5 [34] = experiment: Tested for its cytotoxic effect on the growth of the cell strain R5 (1 x 10e 3 (F 10+)) at 2 ug/mL dose; assay type: functional; procedure, shortened: as §3
# GH3 [35] = experiment: Tested for its cytotoxic effect on the growth of the cell strain GH3 (2 x 10e 4 (F 10+)) at 75 ug/mL dose; assay type: functional, Rattus norvegicus; procedure, shortened: as §3
# 7800C1 cell line [36] = experiment: Tested for its cytotoxic effect on the growth of the cell strain 7800C1 (1 x 10e 4 (MEM)) at 2 ug/mL dose; assay type: functional, Rattus norvegicus; procedure, shortened: as §3
# MH1C1 [37] = experiment: Tested for its cytotoxic effect on the growth of the cell strain MH1C1 (1 x 10e 4 (F 10+)) at 5 ug/mL dose; assay type: functional; procedure, shortened: as §3
# GH4-C1 [38] = experiment: Tested for its cytotoxic effect on the growth of the cell strain GH4C1 (8 x 10e 4 (F 10+)) at 20 ug/mL dose; assay type: functional, Rattus norvegicus; procedure, shortened: as §3
# MH1C1 [39] = experiment: Tested for its cytotoxic effect on the growth of the cell strain MH1C1 (1 x 10e 4 (F 10+)) at 2 ug/mL dose; assay type: functional; procedure, shortened: as §3
# H4 [40] = experiment: Tested for its cytotoxic effect on the growth of the cell strain H4 (8 x 10e 3 (MEM)) at 2 ug/mL dose; assay type: functional; procedure, shortened: as §3
# H4 [41] = experiment: Tested for its cytotoxic effect on the growth of the cell strain H4 (8 x 10e 3 (MEM)) at 20 ug/mL dose; assay type: functional; procedure, shortened: as §3
# H4 (Rattus norvegicus) [42] = experiment: Tested for its reversal effect on growth of H4 cells at 330 ug/mL concentrations of L-aspargine and DL-threo-beta-fluoroaspartate
# H4 (Rattus norvegicus) [43] = experiment: Tested for its reversal effect on growth of H4 cells at 133 ug/mL concentrations of L-aspargine and DL-threo-beta-fluoroaspartate
compound,measurement,setting,value
NC(=O)C(F)[C@H](N)C(=O)O.N[C@@H](CC(=O)O)C(=O)O (mixture of isomers; form 1),Cell protein in untreated control,H4 [1],93%
same,Cell protein in untreated control,H4 [2],68%
NC(=O)C(F)C(N)C(=O)O (racemic),Cell protein,H4 [3],0 ug dish-1
same,Cell protein in untreated control,H4 [4],17%
same,Cell protein,R5 [5],27 ug dish-1
same,Cell protein,H4 [6],0 ug dish-1
same,Cell protein,GH4-C1 [7],16 ug dish-1
same,Cell protein in untreated control,H4 [8],0%
same,Cell protein,MH1C1 [9],31 ug dish-1
same,Cell protein,MH1C1 [10],55 ug dish-1
same,Cell protein,GH3 [11],14 ug dish-1
same,Cell protein,R5 [12],85 ug dish-1
same,Cell protein,7800C1 cell line [13],15 ug dish-1
same,Cell protein,GH4-C1 [14],35 ug dish-1
same,Cell protein,7800C1 cell line [15],0 ug dish-1
same,Cell protein,GH3 [16],36 ug dish-1
NC(C(=O)O)C(F)C(=O)O (racemic),Cell protein,H4 [3],150 ug dish-1
same,Cell protein in untreated control,H4 [17],0% and 5%
same,Cell protein,GH3 [18],23 ug dish-1
same,Cell protein,H4 [19],9 ug dish-1
same,Cell protein,GH4-C1 [20],98 ug dish-1
same,Cell protein,R5 [21],98 ug dish-1
same,Cell protein,H4 [22],156 ug dish-1
same,Cell protein,7800C1 cell line [23],6 ug dish-1
same,Cell protein,R5 [24],90 ug dish-1
same,Cell protein,MH1C1 [25],140 ug dish-1
same,Cell protein,7800C1 cell line [26],229 ug dish-1
same,Cell protein,MH1C1 [10],159 ug dish-1
same,Cell protein,R5 [12],122 ug dish-1
same,Cell protein,7800C1 cell line [13],249 ug dish-1
same,Cell protein,MH1C1 [27],149 ug dish-1
same,Cell protein,GH4-C1 [14],126 ug dish-1
same,Cell protein,GH4-C1 [28],126 ug dish-1
same,Cell protein,R5 [29],50 ug dish-1
same,Cell protein,7800C1 cell line [30],9 ug dish-1
same,Cell protein,GH3 [31],69 ug dish-1
same,Cell protein,GH4-C1 [32],96 ug dish-1
same,Cell protein,GH3 [33],22 ug dish-1
same,Cell protein,R5 [34],128 ug dish-1
same,Cell protein,GH3 [35],61 ug dish-1
same,Cell protein,7800C1 cell line [36],10 ug dish-1
same,Cell protein,MH1C1 [37],167 ug dish-1
same,Cell protein,GH4-C1 [38],36 ug dish-1
same,Cell protein,MH1C1 [39],154 ug dish-1
same,Cell protein,H4 [40],114 ug dish-1
same,Cell protein,GH3 [16],104 ug dish-1
same,Cell protein,H4 [41],4 ug dish-1
NC(=O)C[C@H](N)C(=O)O [ASPARAGINE],Cell protein in untreated control,H4 (Rattus norvegicus) [42],100%
same,Cell protein in untreated control,H4 (Rattus norvegicus) [43],103%
